# Results from different studies.
# Effect on: cell growth or viability
Structure (SMILES),cell line,assay,setting,measurement,result
Cc1cc(Nc2ccc(C(=O)N/N=C/c3ccncc3)cc2)c2cccc(O)c2n1,Huh-7,MTT,20 µM,inhibition,76.9%
CCCCCCCCCCCCNC(=S)NCCCC[C@H](NC(=O)OCc1ccccc1)C(=O)N[C@@H](C)C(=O)N[C@@H](CCCNC(=N)N)C(N)=O,HEK-293T,MTT,72 h,EC50,102 to 121 µM
CCOC(=O)c1ccc(-n2c(C)cc(/C=C/c3ccc(OCC)cc3)c(C#N)c2=O)cc1,HepG2,MTT,"50 µM, 24 h",viability,53.1%
CC(C)C[C@H](NC(=O)[C@H](Cc1ccccc1)NC(=O)c1cnccn1)B(O)O,NCI-H2009,ATP luminescence,,IC50,0.017 µM
CNC(=O)c1cc(Oc2ccc(NC(=O)Nc3ccc(Cl)c(C(F)(F)F)c3)cc2)ccn1,HepG2,SRB,"100 µM, 48 h",viability,40.3%
COc1cc(Nc2nccc(-c3cnn4nc(OC)ccc34)n2)cc(C(F)(F)F)c1,NCI-H292,ATP luminescence,,IC50,0.45 µM
COc1ccc(NC(=O)c2c(Nc3ccccc3)sc(C(=O)NN=Cc3ccccc3)c2NC(C)=O)cc1,HepG2,SRB,"100 µM, 48 h",viability,60.2%
CC(=O)Oc1ccc(/C=N/NC(=O)c2ccc(Nc3cc(C)nc4c(O)cccc34)cc2)cc1,Huh-7,MTT,20 µM,inhibition,31.2%
CCOC(=O)c1ccc(-n2c(-c3ccc(C)cc3)cc(-c3ccc(O)cc3)c(C#N)c2=O)cc1,HepG2,MTT,"25 µM, 24 h",viability,33.1%
COc1ccc(NC(=O)c2c(Nc3ccccc3)sc(C#N)c2NC(=O)CNc2ccccc2)cc1,HepG2,SRB,"1 nM, 48 h",viability,102%
CCOC(=O)c1ccc(-n2c(C)cc(C)c(C#N)c2=O)cc1,HepG2,MTT,"3.125 µM, 24 h",viability,100%
COc1ccc(NC(=O)c2c(Nc3ccccc3)sc(C#N)c2NC(=O)CNc2ccccc2Cl)cc1,HepG2,SRB,"10 nM, 48 h",viability,88.3%
Cc1cc(Nc2ccc(C(=O)N/N=C/c3ccnc(Cl)c3)cc2)c2cccc(O)c2n1,Huh-7,MTT,20 µM,inhibition,32.9%
C=CC(=O)Nc1cccc(Nc2nc(Nc3ccc(OCCOC)cc3)ncc2F)c1,Ramos,,48 h,GI50,9.2 µM
COc1ccc(NC(=O)c2c(Nc3ccccc3)sc(C#N)c2NC(=O)CNc2ccc(O)cc2)cc1,HepG2,SRB,"100 µM, 48 h",viability,53.9%
c1ccc(-c2csc(NCc3ncccn3)n2)nc1,Huh-7,,,CC50,> 40 µM
CCOC(=O)c1ccc(-n2c(C)cc(/C=C/c3ccc(OC)cc3)c(C#N)c2=O)cc1,HepG2,MTT,"25 µM, 24 h",viability,72.6%
COc1ccc(NC(=O)c2c(Nc3ccccc3)sc(C#N)c2NC(=O)CNc2ccc([N+](=O)[O-])cc2)cc1,HepG2,SRB,"0.1 µM, 48 h",viability,75.2%
C=CC(=O)N1CCC[C@@H](n2nc(-c3ccc(Oc4ccccc4)cc3)c3c(N)ncnc32)C1,Ramos,,48 h,GI50,> 10 µM
CCCCCCCCCCCCNC(=S)NCCCC[C@H](NS(C)(=O)=O)C(=O)N[C@H](C)C(=O)N[C@@H](CCCNC(=N)N)C(=O)N1CCOCC1,HEK-293T,MTT,72 h,EC50,> 100 µM
CCOC(=O)c1ccc(NC(=O)C2=C3C(=Nc4ccccc43)NC2=O)cc1,HepG2,MTT,"12.5 µM, 24 h",viability,68.1%
Cc1cc(Nc2ccc(C(=O)N/N=C/c3cc4ccccc4[nH]3)cc2)c2cccc(O)c2n1,Huh-7,MTT,20 µM,inhibition,60.2%
CO[C@]1(C(=O)N[C@@H](C)c2ccc(-n3cc(F)cn3)nc2)CC[C@H](c2nc(C)cc(Nc3cc(C)[nH]n3)n2)CC1,NCI-H292,ATP luminescence,72 h,GI50,> 10 µM
CCOC(=O)c1sc(NCc2ncccn2)nc1-c1ccccn1,Huh-7,,,CC50,> 40 µM
COc1ccc(NC(=O)c2c(Nc3ccccc3)sc(C(=O)NN=Cc3cc(OC)c(OC)c(OC)c3)c2NC(C)=O)cc1,HepG2,SRB,"10 nM, 48 h",viability,89.2%
Cc1cc(Nc2ccc(C(=O)N/N=C/c3ccccc3)cc2)c2cccc(O)c2n1,Huh-7,MTT,20 µM,inhibition,32.3%
CCOCCOCCOCCNC(=S)NCCCC[C@H](NS(C)(=O)=O)C(=O)N[C@@H](C)C(=O)N[C@@H](CCCNC(=N)N)C(N)=O,HEK-293T,MTT,72 h,EC50,> 100 µM
Cc1cc(Nc2ccc(C(=O)N/N=C/c3ccc(N(C)C)cc3)cc2)c2cccc(O)c2n1,Huh-7,MTT,20 µM,inhibition,69.9%
CCOC(=O)c1ccc(N2C(N)=C(C#N)C3(C(=O)Nc4ccccc43)C(C#N)=C2O)cc1 (stereo not drawn),HepG2,MTT,"1.56 µM, 24 h",viability,94.2%
COc1ccc(/C=N/NC(=O)c2ccc(Nc3cc(C)nc4c(O)cccc34)cc2)cc1O,Huh-7,MTT,20 µM,inhibition,30.2%
COc1cc2c(Nc3ccc(Br)cc3F)ncnc2cc1OCC1CCN(C)CC1,NCI-H292,ATP luminescence,72 h,GI50,1.14 µM
Cc1cc(Nc2ccc(C(=O)N/N=C/c3cccs3)cc2)c2cccc(O)c2n1,Huh-7,MTT,20 µM,inhibition,42.1%
COc1ccc(NC(=O)c2c(Nc3ccccc3)sc(C(=O)NN=Cc3ccc(C)cc3)c2NC(C)=O)cc1,HepG2,SRB,"1 nM, 48 h",viability,100%
